Values after ≈ are worked out from the molar mass of the structure shown. Active and inactive are the calls of the source.
How the values were obtained:
Micrococcus luteus [1] = assay: Antibacterial activity against Micrococcus luteus ATCC 4698 by broth microdilution method; assay type: functional; conditions: NCTC 2665
Summary of the method: (§1)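 Broth microdilution per NCCLS. Compounds dissolved in DMSO as 10 mg/mL stock, diluted in Mueller Hinton broth (bacteria) or Sabouraud dextrose broth (fungi). Amikacin served as the positive control for bacteria and nystatin for fungi.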

Clostridium sporogenes = assay: Antibacterial activity against Clostridium sporogenes ATCC 19404 by broth microdilution method; assay type: functional; summary of the method: as §1
Escherichia coli = assay: Antibacterial activity against Escherichia coli ATCC 25922 by broth microdilution method; assay type: functional; summary of the method: as §1
Proteus hauseri = assay: Antibacterial activity against Proteus hauseri ATCC 13315 by broth microdilution method; assay type: functional; summary of the method: as §1
Salmonella enteritidis = assay: Antibacterial activity against Salmonella enterica subsp. enterica serovar Enteritidis ATCC 13076 by broth microdilution method; assay type: functional; summary of the method: as §1
Pseudomonas aeruginosa = assay: Antibacterial activity against Pseudomonas aeruginosa ATCC 9027 by broth microdilution method; assay type: functional; summary of the method: as §1
Candida albicans = assay: Antifungal activity against Candida albicans ATCC 10231 by broth microdilution method; assay type: functional; summary of the method: as §1
Saccharomyces cerevisiae = assay: Antifungal activity against Saccharomyces cerevisiae ATCC 9763 by broth microdilution method; assay type: functional; summary of the method: as §1
Aspergillus brasiliensis = assay: Antifungal activity against Aspergillus brasiliensis ATCC 16404 by broth microdilution method; assay type: functional; summary of the method: as §1
Kocuria rhizophila = assay: Antibacterial activity against Kocuria rhizophila ATCC 9341 by broth microdilution method; assay type: functional; conditions: DC2201; summary of the method: as §1
NCI-H460 [2] = assay: Cytotoxicity against human NCI-H460 cells after 72 hrs by MTT assay; assay type: functional, cell-based; conditions: NCI-H460, 72 h
Summary of the method: (§2)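 Seeding in 96-well plates at 1000 (NCI-H460), 2000 (NCI-H460/R) or 4000 (HaCaT) cells/well, treated after 24 h for 72 h. MTT at 0.4 mg/mL final, 4 h at 37 °C. Formazan dissolved in DMSO, absorbance read at 540 nm. Inhibition % = (1 − A treated/A untreated)×100. IC30 and IC50 obtained by linear regression.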

NCI-H460 [3] = assay: Cytotoxicity against multidrug resistant human NCI-H460 cells after 72 hrs by MTT assay; assay type: functional, cell-based; conditions: NCI-H460, 72 h; summary of the method: as §2
HaCaT [4] = assay: Cytotoxicity against human HaCaT cells after 72 hrs by MTT assay; assay type: cell-based; conditions: for IC50: Homo sapiens, HaCaT; for IC30: human, hacat; summary of the method: as §2
Staphylococcus aureus = assay: Antibacterial activity against Staphylococcus aureus ATCC 6538 by broth microdilution method; assay type: functional; summary of the method: as §1
Bacillus spizizenii = assay: Antibacterial activity against Bacillus subtilis ATCC 6633 by broth microdilution method; assay type: functional; summary of the method: as §1
Micrococcus luteus [5] = assay: Antibacterial activity against Micrococcus luteus ATCC 10240 by broth microdilution method; assay type: functional; summary of the method: as §1
NCI-H460 [6] = assay: Induction of apoptosis in human NCI-H460 cells assessed as live cells at 25 uM after 72 hrs by annexin-V/propidium iodide staining-based flow cytometric analysis (reference value: 98.3%); assay type: functional
NCI-H460 [7] = assay: Induction of apoptosis in human NCI-H460 cells assessed as early apoptotic cells at 25 uM after 72 hrs by annexin-V/propidium iodide staining-based flow cytometric analysis (reference value: 0.3%); assay type: functional
NCI-H460 [8] = assay: Induction of apoptosis in human NCI-H460 cells assessed as late apoptotic/necrotic cells at 25 uM after 72 hrs by annexin-V/propidium iodide staining-based flow cytometric analysis (reference value: 0.2%); assay type: functional
NCI-H460 [9] = assay: Induction of apoptosis in human NCI-H460 cells assessed as dead cells at 25 uM after 72 hrs by annexin-V/propidium iodide staining-based flow cytometric analysis (reference value: 1.2%); assay type: functional
NCI-H460 [10] = assay: Induction of apoptosis in multidrug resistant human NCI-H460 cells assessed as live cells at 25 uM after 72 hrs by annexin-V/propidium iodide staining-based flow cytometric analysis (reference value: 96.4%); assay type: functional
NCI-H460 [11] = assay: Induction of apoptosis in multidrug resistant human NCI-H460 cells assessed as early apoptotic cells at 25 uM after 72 hrs by annexin-V/propidium iodide staining-based flow cytometric analysis (reference value: 1.1%); assay type: functional
NCI-H460 [12] = assay: Induction of apoptosis in multidrug resistant human NCI-H460 cells assessed as late apoptotic/necrotic cells at 25 uM after 72 hrs by annexin-V/propidium iodide staining-based flow cytometric analysis (reference value: 1%); assay type: functional
NCI-H460 [13] = assay: Induction of apoptosis in multidrug resistant human NCI-H460 cells assessed as dead cells at 25 uM after 72 hrs by annexin-V/propidium iodide staining-based flow cytometric analysis (reference value: 1.5%); assay type: functional
[14] = Induction of apoptosis in human HaCaT cells assessed as live cells at 25 uM after 72 hrs by annexin-V/propidium iodide staining-based flow cytometric analysis (reference value: 96.8%); assay type: cell-based; conditions: read-out: Activity
HaCaT [15] = assay: Induction of apoptosis in human HaCaT cells assessed as early apoptotic cells at 25 uM after 72 hrs by annexin-V/propidium iodide staining-based flow cytometric analysis (reference value: 0.2%); assay type: cell-based
HaCaT [16] = assay: Induction of apoptosis in human HaCaT cells assessed as late apoptotic/necrotic cells at 25 uM after 72 hrs by annexin-V/propidium iodide staining-based flow cytometric analysis (reference value: 0.2%); assay type: cell-based
HaCaT [17] = assay: Induction of apoptosis in human HaCaT cells assessed as dead cells at 25 uM after 72 hrs by annexin-V/propidium iodide staining-based flow cytometric analysis (reference value: 2.8%); assay type: cell-based
NCI-H460 [18] = assay: Induction of superoxide anion generation in multidrug resistant human NCI-H460 cells at 25 uM after 72 hrs by DHE staining-based flow cytometric analysis relative to control; assay type: functional, cell-based
Summary of the method: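 Seeded as for cell death (50,000 or 100,000 cells/well), treated 72 h at 25 µM, with CDDP 5 µM as control. Adherent cells trypsinized and loaded with 1 µM DHE for 30 min at 37 °C in the dark, then washed twice in PBS. Flow cytometry at ex 488/em 585 nm (FL2-H). Mean fluorescence intensity corrected for autofluorescence and compared with untreated control.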

[19] = Selectivity ratio of IC30/IC50 for human HaCaT cells to IC30/IC50 for human NCI-H460 cells; assay type: ADME, cell-based; conditions: HaCaT cells versus NCI-H460 cells
Summary of the method: (§3)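 Fold threshold of 1.5 used to call selectivity to cancer cells, resistance, or selectivity to MDR cells.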

[20] = Selectivity ratio of IC30/IC50 for human HaCaT cells to IC30/IC50 for multidrug resistant human NCI-H460 cells; assay type: ADME, cell-based; conditions: HaCaT cells versus multidrug resistant NCI-H460 cells; summary of the method: as §3
NCI-H460 [21] = assay: Selectivity ratio of IC30/IC50 for human NCI-H460 cells to IC30/IC50 for multidrug resistant human NCI-H460 cells; assay type: functional; summary of the method: as §3

## CCNC1=CC(=O)C(C(C)(C)C)=CC1=O
Micrococcus luteus [1]
  MIC: 1510 µM (≈ 313 µg/mL)
Clostridium sporogenes
  MIC: 1510 µM (≈ 313 µg/mL)
Escherichia coli
  MIC: 188 µM (≈ 39 µg/mL)
Proteus hauseri
  MIC: 1510 µM (≈ 313 µg/mL)
Salmonella enteritidis
  MIC: 758 µM (≈ 157 µg/mL)
Pseudomonas aeruginosa
  MIC: 3020 µM (≈ 626 µg/mL)
Candida albicans
  MIC: 1510 µM (≈ 313 µg/mL)
Saccharomyces cerevisiae
  MIC: 3020 µM (≈ 626 µg/mL)
Aspergillus brasiliensis
  MIC: 381 µM (≈ 79 µg/mL)
Kocuria rhizophila
  MIC: 758 µM (≈ 157 µg/mL)
NCI-H460 [2]
  IC30: 45 µM
  IC50: 64 µM
NCI-H460 [3]
  IC30: 45 µM
  IC50: 65 µM
HaCaT [4]
  IC50: 75 µM
  IC30: 50 µM
Staphylococcus aureus
  MIC: 96 µM (≈ 19.9 µg/mL)
Bacillus spizizenii
  MIC: 1510 µM (≈ 313 µg/mL)
Micrococcus luteus [5]
  MIC: 48 µM (≈ 9.95 µg/mL)

## NYSTATIN
Candida albicans
  MIC: 2700 µM
Saccharomyces cerevisiae
  MIC: 1350 µM
Aspergillus brasiliensis
  MIC: 1350 µM

## CCCCCCCCNC1=CC(=O)C(C[C@]2(C)[C@@H](C)CC[C@]3(C)C(C)=CCC[C@@H]23)=CC1=O
NCI-H460 [6]
  Activity: 95.1%
NCI-H460 [7]
  Activity: 0%
NCI-H460 [8]
  Activity: 0.3%
NCI-H460 [9]
  Activity: 4.6%
NCI-H460 [10]
  Activity: 96.1%
NCI-H460 [11]
  Activity: 0.1%
NCI-H460 [12]
  Activity: 0.7%
NCI-H460 [13]
  Activity: 3.1%
[14]
  viability at 72 h, 25 µM: 93.4%
HaCaT [15]
  Activity: 0.1%
HaCaT [16]
  Activity: 0.7%
HaCaT [17]
  Activity: 5.8%
NCI-H460 [2]
  IC30: > 100 µM
  IC50: > 100 µM
NCI-H460 [3]
  IC30: > 100 µM
  IC50: > 100 µM
HaCaT [4]
  IC50: > 100 µM
  IC30: > 100 µM
NCI-H460 [18]
  Activity: inactive

## CC(C)(C)C1=CC(=O)C(NCCc2ccccc2)=CC1=O
Micrococcus luteus [1]
  MIC: 2210 µM (≈ 626 µg/mL)
Clostridium sporogenes
  MIC: 2210 µM (≈ 626 µg/mL)
Proteus hauseri
  MIC: 2210 µM (≈ 626 µg/mL)
Salmonella enteritidis
  MIC: 4420 µM (≈ 1250 µg/mL)
Pseudomonas aeruginosa
  MIC: 2210 µM (≈ 626 µg/mL)
Candida albicans
  MIC: 2210 µM (≈ 626 µg/mL)
Saccharomyces cerevisiae
  MIC: 2210 µM (≈ 626 µg/mL)
Aspergillus brasiliensis
  MIC: 1110 µM (≈ 313 µg/mL)
NCI-H460 [6]
  Activity: 80.8%
NCI-H460 [7]
  Activity: 0.8%
NCI-H460 [8]
  Activity: 5.4%
NCI-H460 [9]
  Activity: 13%
NCI-H460 [10]
  Activity: 81%
NCI-H460 [11]
  Activity: 1.3%
NCI-H460 [12]
  Activity: 3.6%
NCI-H460 [13]
  Activity: 14.1%
[14]
  viability at 72 h, 25 µM: 89.2%
HaCaT [15]
  Activity: 0.8%
HaCaT [16]
  Activity: 1.7%
HaCaT [17]
  Activity: 8.3%
Kocuria rhizophila
  MIC: 2210 µM (≈ 626 µg/mL)
NCI-H460 [2]
  IC30: 17 µM
  IC50: 35 µM
NCI-H460 [3]
  IC30: 11 µM
  IC50: 33 µM
HaCaT [4]
  IC50: > 100 µM
  IC30: > 100 µM
[19]
  selectivity ratio: ≤ 1.5
[20]
  selectivity ratio: ≤ 1.5
NCI-H460 [18]
  Activity: inactive
Bacillus spizizenii
  MIC: 4420 µM (≈ 1250 µg/mL)
Micrococcus luteus [5]
  MIC: 4420 µM (≈ 1250 µg/mL)

## CCCCNC1=CC(=O)C(C[C@]2(C)[C@@H](C)CC[C@]3(C)C(C)=CCC[C@@H]23)=CC1=O
NCI-H460 [2]
  IC30: 91 µM
  IC50: > 100 µM
NCI-H460 [3]
  IC30: 24 µM
  IC50: > 100 µM
HaCaT [4]
  IC50: > 100 µM
  IC30: 86 µM
[19]
  selectivity ratio: ≤ 1.5
[20]
  selectivity ratio: ≤ 1.5
NCI-H460 [21]
  selectivity ratio: <=1.5

## CCNC1=CC(=O)C=C(C(C)(C)C)C1=O
Micrococcus luteus [1]
  MIC: 758 µM (≈ 157 µg/mL)
Clostridium sporogenes
  MIC: 758 µM (≈ 157 µg/mL)
Escherichia coli
  MIC: 24 µM (≈ 4.97 µg/mL)
Proteus hauseri
  MIC: 758 µM (≈ 157 µg/mL)
Salmonella enteritidis
  MIC: 381 µM (≈ 79 µg/mL)
Pseudomonas aeruginosa
  MIC: 758 µM (≈ 157 µg/mL)
Candida albicans
  MIC: 1510 µM (≈ 313 µg/mL)
Saccharomyces cerevisiae
  MIC: 1510 µM (≈ 313 µg/mL)
Aspergillus brasiliensis
  MIC: 48 µM (≈ 9.95 µg/mL)
Kocuria rhizophila
  MIC: 381 µM (≈ 79 µg/mL)
NCI-H460 [2]
  IC30: 4 µM
  IC50: 13 µM
NCI-H460 [3]
  IC30: 5 µM
  IC50: 14 µM
HaCaT [4]
  IC50: 30 µM
  IC30: 22 µM
[19]
  selectivity ratio: ≤ 1.5
[20]
  selectivity ratio: ≤ 1.5
Staphylococcus aureus
  MIC: 24 µM (≈ 4.97 µg/mL)
Bacillus spizizenii
  MIC: 758 µM (≈ 157 µg/mL)
Micrococcus luteus [5]
  MIC: 24 µM (≈ 4.97 µg/mL)

From ChEMBL document CHEMBL3822380, “Simple avarone mimetics as selective agents against multidrug resistant cancer cells” (Eur J Med Chem, 2016)
